Screens deposited in PubChem BioAssay by several laboratories.
Most compounds without a hit are left out; they make up all but 6.9% or so of the library.
PostGolgi ctrl = growth of the yeast control strain, post-Golgi counter-screen. efflux-deficient yeast background strain, growth absorbance A615, 16 h. inhibition, % at 10 µM. AID 738. 5% of 98,000 active
PostGolgi yeast = growth inhibition of a yeast mutant, post-Golgi transport screen; post-Golgi transport phenotypic cell assay; inhibition, % at 10 µM; 0.9% of 98,000 active; AID 739;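 further: yeast cells grown in 1536-well plates; yeast grown about 18 h at 30C before absorbance read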
tolC growth inh = E. coli tolC mutant growth inhibition; growth inhibition, % at 10 µM (by protocol); 2.2% of 65,000 active; E. coli BW25113 tolC mutant growth, OD615; AID 573;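 active means growth inhibition at or above a cutoff equal to the mean over every tested compound plus 3 SD, cut at about 60% in these data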;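 further: growth measured after 20 h incubation at 37 °C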
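Test system: tolC-deleted E. coli BW25113; medium: LB with kanamycin 50 µg/mL; compound: single-point testing at 10 µM; incubation: 20 h compound exposure of bacteria at 37 °C; signal: OD at 615 nm; evaluation: growth inhibition in percent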
Calb biofilm kill = kills Candida albicans biofilms. inhibition, % at 6 µM. C. albicans biofilm + clotrimazole, Alamar Blue. 0.14% of 85,000 active;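 active means inhibition above 20%; inactive means inhibition below 20%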;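 further: preformed 24 hr biofilms exposed to compound for 48 hr; 0% = biofilm without compound and 100% = blank killed by clotrimazole plus chlorhexidine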
Pyk2 oligo antag = Pyk2 (human) oligomerization antagonism; Q14289; Q293 cells, Pyk2 FERM NanoBiT luminescence; stronger effect = lower value; z-score (the deposit names both 25 µM and 10 µM); 0.83% of 99,000 active; AID 1347419;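 active means Z-score of -3 or lower, scaled per plate to the spread of control and sample wells; inactive means z-score above -3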;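 further: negative z-score means lost luminescence so less FERM oligomerization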
FAK inh = blocks human focal adhesion kinase activity; Q05397; biochemical FAK kinase activity assay; inhibition, %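 (tested at 7 µM)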; 0.84% of 97,000 active; AID 727; in the data active means inhibition above about 19%;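 further: 0% = DMSO and 100% = reference compound high control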
Target sequence (Q05397 whole entry, looked up): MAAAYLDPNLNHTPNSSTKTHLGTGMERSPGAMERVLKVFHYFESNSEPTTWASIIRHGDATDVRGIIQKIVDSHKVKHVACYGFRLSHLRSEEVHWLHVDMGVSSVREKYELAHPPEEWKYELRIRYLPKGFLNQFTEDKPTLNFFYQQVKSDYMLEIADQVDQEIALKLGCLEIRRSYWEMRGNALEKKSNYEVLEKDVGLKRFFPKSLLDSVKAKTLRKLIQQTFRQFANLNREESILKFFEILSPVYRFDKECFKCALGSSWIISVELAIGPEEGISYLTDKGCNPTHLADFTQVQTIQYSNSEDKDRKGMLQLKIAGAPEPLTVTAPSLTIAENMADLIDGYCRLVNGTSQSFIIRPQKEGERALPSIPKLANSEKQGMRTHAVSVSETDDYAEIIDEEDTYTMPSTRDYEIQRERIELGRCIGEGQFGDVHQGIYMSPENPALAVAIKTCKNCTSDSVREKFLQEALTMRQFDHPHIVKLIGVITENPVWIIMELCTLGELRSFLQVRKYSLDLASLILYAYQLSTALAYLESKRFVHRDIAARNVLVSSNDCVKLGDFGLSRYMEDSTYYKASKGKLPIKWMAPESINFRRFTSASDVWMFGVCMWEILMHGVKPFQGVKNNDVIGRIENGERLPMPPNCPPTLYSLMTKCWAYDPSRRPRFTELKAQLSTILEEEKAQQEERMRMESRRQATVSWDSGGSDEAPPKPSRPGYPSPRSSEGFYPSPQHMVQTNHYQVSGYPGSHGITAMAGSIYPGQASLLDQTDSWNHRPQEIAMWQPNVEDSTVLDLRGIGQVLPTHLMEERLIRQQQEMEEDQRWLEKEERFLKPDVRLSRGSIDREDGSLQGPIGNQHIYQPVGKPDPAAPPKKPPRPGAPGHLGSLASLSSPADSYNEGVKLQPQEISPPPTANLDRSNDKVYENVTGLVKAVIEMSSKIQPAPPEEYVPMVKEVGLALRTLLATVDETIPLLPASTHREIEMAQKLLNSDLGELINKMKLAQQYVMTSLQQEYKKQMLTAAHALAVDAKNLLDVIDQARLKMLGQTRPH
* hit, by the source's call; / = not tested or not shown. Unless noted, no stated cut-off is given here; in the data, active means inhibition above about 30%; inactive means the rest.

SMILES	PostGolgi ctrl	PostGolgi yeast	tolC growth inh	Calb biofilm kill	Pyk2 oligo antag	FAK inh
O=C1CCSc2ccc(Cl)cc2N1Cc1cccc(Cl)c1	41*	-13	/	/	-0.97	5
COCCCNC(=O)c1cc2c(=O)n(C)c3ccccc3c2n1C	39*	22	0	11	/	4
C/C(Cl)=C/Cn1c(SCC(C)C)nc2c1c(=O)[nH]c(=O)n2C	/	/	19	0	1.8	/
COC(=O)COc1ccc(S(=O)(=O)Nc2ccc3c(c2)OCCO3)cc1Cl	1	-3	33	1	-0.25	0
COC(=O)c1ccc(CSc2nc3ccccc3o2)cc1	0	-14	65*	4	1.8	1
Cc1ccccc1CN1CCN(CC(=O)NCCCN2CCN(c3ccc(F)cc3)CC2)C1=O	2	14	7	0	2.4	-5
CC(=O)n1c2c(c3ccccc31)OC(N)=C(C#N)C2c1ccc(C(C)C)cc1 (stereo unspecified)	34*	18	/	/	0.9	-4
O=C(CN1C(=O)C2C3C=CC(C3)C2C1=O)N1CC=C(c2ccccc2)CC1 (stereo unspecified)	31*	-2	-22	4	0.28	6
CC(C)CC(c1nnnn1C(C)C)N1CCN(c2cccc(Cl)c2)CC1 (stereo unspecified)	73*	4	45	10	-0.96	-3
CCn1c2ccccc2c2cc(/C=N/n3cn[nH]c3=S)ccc21	43*	4	/	9	-1.1	3
O=C1/C(=C/c2ccc([N+](=O)[O-])cc2)C=C(c2ccccc2)N1c1ccccc1	4	-3	/	/	-0.2	-3
O=C(COc1ccc2c(c1)OCO2)NC12CC3CC(CC(C3)C1)C2	36*	-9	25	4	-1.9	4
CCSc1nnc2c(n1)OC(C)(C)Nc1ccccc1-2	3	11	1	6	-1	-4
Cc1ccc(C(=O)N2CCN(c3cccc(Cl)c3)CC2)cc1C	26	0	68*	9	0.47	/
CCOc1cc(N2CCOCC2)c(OCC)cc1NC(=O)CN1CCc2ccccc2C1	39*	9	35	4	1.1	-1
CCOC(=O)c1cnc(N2CCOCC2)[nH]c1=O	-7	-3	-17	5	1.8	-6
Cn1c(=O)[nH]c(=O)c2c1nc(Sc1ccccc1)n2CCc1ccccc1	4	-5	8	-1	/	9
CCCn1c(-c2cccnc2Cl)nc2cc(Cl)c(Cl)cc21	43*	-14	/	/	-3.7*	10
O=C1CCCC2=C1C(c1ccccc1)CC(=O)N2c1ccccc1 (stereo unspecified)	35*	-2	-2	4	0.53	5
COc1ccc(OC)c(-c2cc(C3CCN(c4ncccc4[N+](=O)[O-])CC3)[nH]n2)c1	16	-9	/	14	-2	-1
C=CCCCCCCCCc1nc(=S)[nH][nH]1	67*	9	/	4	0.25	-2
CCOC(=O)C1=C(CC)Nc2ccccc2N=C1NC(=O)Nc1ccc(Cl)c(Cl)c1	66*	73*	/	/	-4.1*	2
COC(=O)c1c(NC(=O)c2ccoc2C)sc2c1CCC2	8	8	0	5	0.69	1
O=C(NCc1ccc2c(c1)OCO2)C(c1ccco1)N(C(=O)c1csnn1)c1ccccc1 (stereo unspecified)	2	3	-19	5	-0.48	1
COc1cc(CNCc2ccccn2)ccc1OCC(N)=O	30	-1	/	/	0.81	-5
SMILES	PostGolgi ctrl	PostGolgi yeast	tolC growth inh	Calb biofilm kill	Pyk2 oligo antag	FAK inh
Cc1ccc(S(=O)(=O)N2CCC(C(=O)Nc3nnc(COc4ccccc4)s3)CC2)cc1	0	-1	-9	5	1.1	-7
Nn1c(Nc2ccccc2)nc2ccccc2c1=O	2	0	-12	6	-0.63	9
O=C1N/C(=N/NC(=O)c2cccc3ccccc23)S/C1=C\c1ccccc1OCc1ccccc1	13	-3	/	/	-3*	19
N#CC1=C(N)NC(SCC(=O)c2ccc(Cl)cc2)=C(C#N)C12CCCC2	21	-2	/	10	-0.73	3
Nc1nc(COc2ccccc2)cs1	7	2	/	8	-0.17	-3
Cc1cc(C)c(O)c(-c2cc(C(=O)NCc3ccccc3)[nH]n2)c1	32*	-16	/	0	-1.9	1
O=C(Nc1ccccc1)O/N=C(\c1ccccc1)c1ccccn1	15	-1	/	/	0.31	-1
O=C(N/N=C/C=C/c1ccccc1)c1ccccc1Br	2	-6	/	13	-0.25	-1
COc1ccc(CCNC2=C(Cl)C(=O)N(CCc3ccc(OC)c(OC)c3)C2=O)cc1OC	20	-2	/	-2	-0.15	-2
COc1cc(NC2c3ccccc3C(=O)N2Cc2ccc3c(c2)OCO3)cc(OC)c1OC (stereo unspecified)	14	-6	/	8	/	1
CCc1cc2c(N3CCN(c4ccccc4)CC3)ncnc2s1	48*	-2	93*	/	0.22	2
Cc1csc(SCC(=O)NC(=O)NCc2ccccc2)n1	42*	6	0	5	-0.14	3
COc1ccc(-c2cc(C(F)(F)F)nc(-n3cc(Cl)cn3)n2)cc1	41*	12	/	-3	1.4	2
CCOc1ccc(C(=O)Nc2ccccc2N2CCOCC2)cc1	33*	-5	/	5	-1.4	0
Cc1cccc(N2CCN(C(=O)c3cc4n(n3)C(C(F)(F)F)CC(c3ccco3)N4)CC2)c1C (stereo unspecified)	24	4	74*	/	-1.3	7
COc1ccc(S(=O)(=O)Nc2cc3c4c(oc3c3ccccc23)CCCC4=O)cc1	45*	2	/	/	-1.5	0
O=C1CSC(c2cn(-c3ccccc3)nc2-c2ccccc2)N1Cc1ccco1 (stereo unspecified)	53*	4	15	-3	-1.6	-1
CCCC(=O)Nc1ccc2c(c1)nc(CN1CCN(C(C)=O)CC1)n2C	31*	4	/	10	-0.17	1
Cc1ccc(SCCNC(=O)/C=C/c2ccccc2Cl)cc1	4	-2	/	/	-0.52	0
Clc1cccc(-c2cc3nc4c(c(NCc5ccco5)n3n2)CCCC4)c1	55*	-7	/	/	-2.7	6
Cc1ccc(N2CC(C(=O)OCC(=O)C(C)(C)C)CC2=O)cc1 (stereo unspecified)	6	5	7	-3	2.1	0
Cn1c(=O)c2c(nc(CN3CCN(Cc4ccccc4)CC3)n2Cc2cccc(Cl)c2)n(C)c1=O	/	/	4	-6	/	/
CCn1cc(C(=O)N[C@H](C)c2ccccc2)c(=O)c2cc(F)c(N3CCN(C)CC3)cc21	2	3	/	3	-0.37	2
Cc1ccccc1NC(=O)CCN1CCN(C/C=C/c2ccccc2)CC1	7	-5	-1	8	-1.2	-1
